Data as given in ChEMBL document CHEMBL1144619, “The synthesis and biological evaluation of novel series of nitrile-containing fluoroquinolones as antibacterial agents” (Bioorg Med Chem Lett, 2007).
In brackets after ≈: the same amount, converted by molar mass.

Key:
Moraxella catarrhalis = experiment: Antibacterial activity against Moraxella catarrhalis BC-3531; type: functional
Staphylococcus aureus [1] = experiment: Antibacterial activity against Staphylococcus aureus SA2552; type: functional
Streptococcus pneumoniae [2] = experiment: Antibacterial activity against Streptococcus pneumoniae SV1; type: functional
Haemophilus influenzae = experiment: Antibacterial activity against Haemophilus influenzae HI3542; type: functional; settings: HI-3542
Staphylococcus aureus [3] = experiment: Antibacterial activity against Staphylococcus aureus UC76; type: functional
Streptococcus pneumoniae [4] = experiment: Antibacterial activity against fluoroquinolone resistance Streptococcus pneumoniae SP3765; type: functional
[5] = Volume of distribution in rat at 1 mg/kg, iv; type: ADME, organism-based; design: dose 1 mg/kg, route intravenous; settings: in vivo, read-out: Vdss
[6] = Half life in rat at 1 mg/kg, iv; type: ADME, organism-based; design: dose 1 mg/kg, route intravenous; settings: in vivo
[7] = Cmax in rat at 5 mg/kg, po; type: ADME, organism-based; design: dose 5 mg/kg, route oral; settings: in vivo
hERG (KCNH2) = hERG (KCNH2) (Homo sapiens, UniProt Q12809); experiment: Displacement of [3H]dofetilide from human ERG at 300 uM; settings: probe [3H]dofetilide
Method in brief: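 Radioligand filter-binding assay measuring displacement of [3H]-dofetilide from the hERG channel, run as in a patent protocol.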

[8] = Clearance in rat at 1 mg/kg, iv; type: ADME, organism-based; design: dose 1 mg/kg, route intravenous; settings: in vivo
Rattus norvegicus = experiment: AUC in rat at 1 mg/kg, iv; type: ADME, organism-based, Plasma; design: dose 1 mg/kg, route intravenous; settings: in vivo
[9] = Bioavailability in rat at 5 mg/kg, po; type: ADME, organism-based; settings: in vivo
[10] = target: Voltage-gated inwardly rectifying potassium channel KCNH2 (Homo sapiens, UniProt Q12809); experiment: Displacement of [3H]dofetilide from human ERG by fliter binding assay
Voltage-gated inwardly rectifying potassium channel KCNH2, sequence (Q12809 whole entry): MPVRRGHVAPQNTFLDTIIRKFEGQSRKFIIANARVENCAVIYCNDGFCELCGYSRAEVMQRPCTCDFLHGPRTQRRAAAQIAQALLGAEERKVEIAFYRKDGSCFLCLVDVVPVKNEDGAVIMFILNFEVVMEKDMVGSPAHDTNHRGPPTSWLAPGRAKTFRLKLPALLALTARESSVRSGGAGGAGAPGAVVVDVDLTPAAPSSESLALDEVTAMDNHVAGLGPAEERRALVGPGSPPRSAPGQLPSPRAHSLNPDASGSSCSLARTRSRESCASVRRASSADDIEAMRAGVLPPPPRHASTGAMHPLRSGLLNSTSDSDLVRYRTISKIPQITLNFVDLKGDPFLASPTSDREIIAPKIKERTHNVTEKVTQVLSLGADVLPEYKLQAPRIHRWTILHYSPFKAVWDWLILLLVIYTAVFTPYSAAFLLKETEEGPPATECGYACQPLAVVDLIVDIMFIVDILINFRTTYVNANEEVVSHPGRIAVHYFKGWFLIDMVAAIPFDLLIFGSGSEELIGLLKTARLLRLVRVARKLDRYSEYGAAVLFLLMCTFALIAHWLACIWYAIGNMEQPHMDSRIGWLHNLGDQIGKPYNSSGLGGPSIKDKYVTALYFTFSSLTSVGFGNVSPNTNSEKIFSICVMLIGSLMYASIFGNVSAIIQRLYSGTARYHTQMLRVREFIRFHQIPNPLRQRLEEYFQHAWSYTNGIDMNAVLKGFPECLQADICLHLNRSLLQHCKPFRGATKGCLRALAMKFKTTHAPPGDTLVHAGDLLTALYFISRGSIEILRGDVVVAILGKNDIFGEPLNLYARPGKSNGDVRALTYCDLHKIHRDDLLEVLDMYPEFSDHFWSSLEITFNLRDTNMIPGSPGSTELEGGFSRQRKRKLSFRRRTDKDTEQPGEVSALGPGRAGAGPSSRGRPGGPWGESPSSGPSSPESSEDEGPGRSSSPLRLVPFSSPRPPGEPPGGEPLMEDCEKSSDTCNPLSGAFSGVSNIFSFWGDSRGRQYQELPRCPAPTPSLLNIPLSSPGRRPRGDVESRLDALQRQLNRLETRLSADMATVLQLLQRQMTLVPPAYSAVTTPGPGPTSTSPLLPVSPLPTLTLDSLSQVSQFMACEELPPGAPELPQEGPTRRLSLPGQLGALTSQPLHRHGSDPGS

hERG (KCNH2), sequence (Q12809 whole entry): as above

SMILES: COc1c(N2CC[C@@H]([C@H](C)N)C2)c(F)cc2c(=O)c(C(=O)O)cn(C3CC3)c12
- MIC (Moraxella catarrhalis): 0.015 µg/mL (≈ 0.0385 µM)
- MIC (Staphylococcus aureus [1]): 0.008 µg/mL (≈ 0.0205 µM)
- MIC (Streptococcus pneumoniae [2]): 0.004 µg/mL (≈ 0.0103 µM)
- MIC (Haemophilus influenzae): 0.004 µg/mL (≈ 0.0103 µM)
- MIC (Staphylococcus aureus [3]): 0.002 µg/mL (≈ 0.00514 µM)
- MIC (Streptococcus pneumoniae [4]): 0.03 µg/mL (≈ 0.077 µM)

SMILES: CN[C@@H](CC#N)[C@@H]1CCN(c2c(F)cc3c(=O)c(C(=O)O)cn(C4CC4)c3c2OC)C1
- Vd [5]: 1.8 L/kg
- half-life [6]: 2.4 h
- MIC (Moraxella catarrhalis): 0.06 µg/mL (≈ 0.14 µM)
- MIC (Staphylococcus aureus [1]): 0.06 µg/mL (≈ 0.14 µM)
- Cmax [7]: 1400 ng/mL
- MIC (Streptococcus pneumoniae [2]): 0.06 µg/mL (≈ 0.14 µM)
- inhibition at 300 µM (hERG (KCNH2)): 9%
- MIC (Haemophilus influenzae): 0.03 µg/mL (≈ 0.07 µM)
- clearance [8]: 19 mL/min/kg
- MIC (Staphylococcus aureus [3]): 0.008 µg/mL (≈ 0.0187 µM)
- AUC (Rattus norvegicus): 4.4 ug/hr.ml
- MIC (Streptococcus pneumoniae [4]): 0.5 µg/mL (≈ 1.17 µM)
- bioavailability [9]: 53%
- Ki [10]: > 150 µM

SMILES: COc1c(N2CC[C@@H](CNCCC#N)C2)ccc2c(=O)c(C(=O)O)cn(C3CC3)c12
- MIC (Moraxella catarrhalis): 1 µg/mL (≈ 2.44 µM)
- MIC (Staphylococcus aureus [1]): 0.25 µg/mL (≈ 0.609 µM)
- MIC (Streptococcus pneumoniae [2]): 0.125 µg/mL (≈ 0.305 µM)
- MIC (Haemophilus influenzae): 0.25 µg/mL (≈ 0.609 µM)
- MIC (Staphylococcus aureus [3]): 0.03 µg/mL (≈ 0.0731 µM)
- MIC (Streptococcus pneumoniae [4]): 2 µg/mL (≈ 4.87 µM)

SMILES: COc1c(N2CC[C@@H]([C@H](C)N)C2)ccc2c(=O)c(C(=O)O)cn(C3CC3)c12
- MIC (Moraxella catarrhalis): 0.06 µg/mL (≈ 0.162 µM)
- MIC (Staphylococcus aureus [1]): 0.03 µg/mL (≈ 0.0808 µM)
- MIC (Streptococcus pneumoniae [2]): 0.015 µg/mL (≈ 0.0404 µM)
- MIC (Haemophilus influenzae): 0.125 µg/mL (≈ 0.337 µM)
- MIC (Staphylococcus aureus [3]): 0.008 µg/mL (≈ 0.0215 µM)
- MIC (Streptococcus pneumoniae [4]): 0.125 µg/mL (≈ 0.337 µM)

SMILES: COc1c(N2CC[C@@H]([C@@H](N)CC#N)C2)ccc2c(=O)c(C(=O)O)cn(C3CC3)c12
- Vd [5]: 0.5 L/kg
- half-life [6]: 1.8 h
- MIC (Moraxella catarrhalis): 0.125 µg/mL (≈ 0.315 µM)
- MIC (Staphylococcus aureus [1]): 0.06 µg/mL (≈ 0.151 µM)
- Cmax [7]: 1400 ng/mL
- MIC (Streptococcus pneumoniae [2]): 0.03 µg/mL (≈ 0.0757 µM)
- inhibition at 300 µM (hERG (KCNH2)): 30%
- MIC (Haemophilus influenzae): 0.06 µg/mL (≈ 0.151 µM)
- clearance [8]: 16 mL/min/kg
- MIC (Staphylococcus aureus [3]): 0.008 µg/mL (≈ 0.0202 µM)
- AUC (Rattus norvegicus): 5.2 ug/hr.ml
- MIC (Streptococcus pneumoniae [4]): 0.5 µg/mL (≈ 1.26 µM)
- bioavailability [9]: 22%
- Ki [10]: > 150 µM

SMILES: Cc1c(N2CC[C@@H]([C@H](C)N)C2)c(F)cc2c(=O)c(C(=O)O)cn(C3CC3)c12
- MIC (Moraxella catarrhalis): 0.015 µg/mL (≈ 0.0402 µM)
- MIC (Staphylococcus aureus [1]): 0.03 µg/mL (≈ 0.0803 µM)
- MIC (Streptococcus pneumoniae [2]): 0.002 µg/mL (≈ 0.00536 µM)
- MIC (Haemophilus influenzae): 0.004 µg/mL (≈ 0.0107 µM)
- MIC (Staphylococcus aureus [3]): 0.002 µg/mL (≈ 0.00536 µM)
- MIC (Streptococcus pneumoniae [4]): 0.03 µg/mL (≈ 0.0803 µM)

SMILES: Cc1c(N2CC[C@@H]([C@H](C)NCCC#N)C2)c(F)cc2c(=O)c(C(=O)O)cn(C3CC3)c12
- MIC (Moraxella catarrhalis): 0.015 µg/mL (≈ 0.0352 µM)
- MIC (Staphylococcus aureus [1]): 0.008 µg/mL (≈ 0.0188 µM)
- MIC (Streptococcus pneumoniae [2]): 0.008 µg/mL (≈ 0.0188 µM)
- MIC (Haemophilus influenzae): 0.03 µg/mL (≈ 0.0703 µM)
- MIC (Staphylococcus aureus [3]): 0.002 µg/mL (≈ 0.00469 µM)
- MIC (Streptococcus pneumoniae [4]): 0.06 µg/mL (≈ 0.141 µM)
- Ki [10]: 72 µM

SMILES: CC1COc2c(N3CC[C@@H]([C@H](C)NCCC#N)C3)c(F)cc3c(=O)c(C(=O)O)cn1c23 (some centres not stated)
- MIC (Moraxella catarrhalis): 0.125 µg/mL (≈ 0.292 µM)
- MIC (Staphylococcus aureus [1]): 0.03 µg/mL (≈ 0.07 µM)
- MIC (Streptococcus pneumoniae [2]): 0.06 µg/mL (≈ 0.14 µM)
- inhibition at 300 µM (hERG (KCNH2)): 10%
- MIC (Haemophilus influenzae): 0.06 µg/mL (≈ 0.14 µM)
- MIC (Staphylococcus aureus [3]): 0.015 µg/mL (≈ 0.035 µM)
- MIC (Streptococcus pneumoniae [4]): 0.25 µg/mL (≈ 0.583 µM)
- Ki [10]: > 150 µM

SMILES: CN[C@@H](CC#N)[C@@H]1CCN(c2c(F)cc3c(=O)c(C(=O)O)cn4c3c2OCC4C)C1 (some centres not stated)
- MIC (Moraxella catarrhalis): 0.25 µg/mL (≈ 0.603 µM)
- MIC (Staphylococcus aureus [1]): 0.125 µg/mL (≈ 0.302 µM)
- MIC (Streptococcus pneumoniae [2]): 0.125 µg/mL (≈ 0.302 µM)
- inhibition at 300 µM (hERG (KCNH2)): 19%
- MIC (Haemophilus influenzae): 0.03 µg/mL (≈ 0.0724 µM)
- MIC (Staphylococcus aureus [3]): 0.06 µg/mL (≈ 0.145 µM)
- MIC (Streptococcus pneumoniae [4]): 2 µg/mL (≈ 4.83 µM)
- Ki [10]: > 150 µM

SMILES: Cc1c(N2CC(C)(CN)C2)c(F)cc2c(=O)c(C(=O)O)cn(C3CC3)c12
- Vd [5]: 2.5 L/kg
- half-life [6]: 1.3 h
- MIC (Moraxella catarrhalis): 0.06 µg/mL (≈ 0.167 µM)
- MIC (Staphylococcus aureus [1]): 0.06 µg/mL (≈ 0.167 µM)
- Cmax [7]: 300 ng/mL
- MIC (Streptococcus pneumoniae [2]): 0.06 µg/mL (≈ 0.167 µM)
- MIC (Haemophilus influenzae): 0.015 µg/mL (≈ 0.0417 µM)
- clearance [8]: 33 mL/min/kg
- MIC (Staphylococcus aureus [3]): 0.06 µg/mL (≈ 0.167 µM)
- AUC (Rattus norvegicus): 2.5 ug/hr.ml
- MIC (Streptococcus pneumoniae [4]): 2 µg/mL (≈ 5.56 µM)
- bioavailability [9]: 18%

SMILES: Cc1c(N2CC(C)(CNCCC#N)C2)c(F)cc2c(=O)c(C(=O)O)cn(C3CC3)c12
- MIC (Moraxella catarrhalis): 0.125 µg/mL (≈ 0.303 µM)
- MIC (Staphylococcus aureus [1]): 0.03 µg/mL (≈ 0.0727 µM)
- MIC (Streptococcus pneumoniae [2]): 0.125 µg/mL (≈ 0.303 µM)
- inhibition at 300 µM (hERG (KCNH2)): 18%
- MIC (Haemophilus influenzae): 0.06 µg/mL (≈ 0.145 µM)
- MIC (Staphylococcus aureus [3]): 0.03 µg/mL (≈ 0.0727 µM)
- MIC (Streptococcus pneumoniae [4]): 2 µg/mL (≈ 4.85 µM)
- Ki [10]: > 150 µM

SMILES: COc1c(N2CC[C@@H](CN)C2)c(F)cc2c(=O)c(C(=O)O)cn(C3CC3)c12
- MIC (Moraxella catarrhalis): 0.125 µg/mL (≈ 0.333 µM)
- MIC (Staphylococcus aureus [1]): 0.06 µg/mL (≈ 0.16 µM)
- MIC (Streptococcus pneumoniae [2]): 0.06 µg/mL (≈ 0.16 µM)
- MIC (Haemophilus influenzae): 0.015 µg/mL (≈ 0.04 µM)
- MIC (Staphylococcus aureus [3]): 0.015 µg/mL (≈ 0.04 µM)
- MIC (Streptococcus pneumoniae [4]): 1 µg/mL (≈ 2.66 µM)
- Ki [10]: 24 µM
